Measured values: ChEMBL document CHEMBL1177802, “Novel semicarbazones based 2,5-disubstituted-1,3,4-oxadiazoles: one more step towards establishing four binding site pharmacophoric model hypothesis for anticonvulsant activity” (Bioorg Med Chem Lett, 2010)
Activity calls are given as the source filed them.

Key:
Rattus norvegicus [1] = experiment: Increase in GABA level in Wistar rat midbrain assessed per mg of tissue at 30 mg/kg, ip after 2 hrs; format: functional; details: route intraperitoneal
Rattus norvegicus [2] = experiment: Increase in GABA level in Wistar rat cerebellum assessed per mg of tissue at 30 mg/kg, ip after 2 hrs; format: functional; details: route intraperitoneal
In short: (§1)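 Rats dosed ip, killed by decapitation 2 h after dosing. Midbrain, medulla oblongata and cerebellum were each placed separately in ice-cold 80% ethanol and processed for GABA by a previously reported method. GABA was expressed per 100 mg tissue. Values are the mean ± SEM of six rats, compared with an untreated control group.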

Rattus norvegicus [3] = experiment: Increase in GABA level in Wistar rat medulla oblangata assessed per mg of tissue at 30 mg/kg, ip after 2 hrs; format: functional, Medulla oblongata; details: route intraperitoneal; in short: as §1
Mus musculus [4] = experiment: Anticonvulsant activity against subcutaneous pentylenetetrazole-induced seizures in ip dosed Swiss albino mouse assessed as minimum effective dose after 4 hrs; format: functional; details: read-out: MED
In short: (§2)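 Mice; subcutaneous pentylenetetrazole seizure screen after ip dosing at 30, 100 and 300 mg/kg, read 0.5 and 4.0 h post-dose. Scored as the lowest dose protecting at least half of the animals. Absence of activity is judged at the 300 mg/kg maximum.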

Rattus norvegicus [5] = experiment: Anticonvulsant activity against subcutaneous strychnine-induced seizures in Wistar rat at 300 mg/kg, ip after 0.5 hrs; format: functional, organism-based; parameters: dose 300 mg/kg
In short: (§3)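 Rats; subcutaneous strychnine-induced seizure model with compounds given intraperitoneally at 30, 100 and 300 mg/kg. Activity is checked at 0.5 h and 4.0 h and recorded as the minimal dose active in at least half of the animals. Absence of activity is judged at the 300 mg/kg maximum.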

Mus musculus [6] = experiment: Anticonvulsant activity against maximal electroshock-induced seizures in ip dosed Swiss albino mouse assessed as minimum effective dose after 0.5 hrs; format: functional; details: read-out: MED
In short: (§4)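 Mice; compounds given ip at 30, 100 and 300 mg/kg and tested in the maximal electroshock seizure model at 0.5 and 4.0 h after dosing. Read-out is the minimal dose giving protection in half or more of the animals. Absence of activity is judged at the 300 mg/kg maximum.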

Rattus norvegicus [7] = experiment: Anticonvulsant activity against maximal electroshock-induced seizures in Wistar rat at 30 mg/kg, po after 1 hr; format: functional, organism-based; parameters: dose 30 mg/kg
In short: (§5)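 Rats dosed orally at 30 mg/kg; maximal electroshock protection scored at 0.25, 0.5, 1, 2 and 4 h. Result is given as the number of protected rats out of four.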

Rattus norvegicus [8] = experiment: Anticonvulsant activity against maximal electroshock-induced seizures in Wistar rat at 30 mg/kg, po after 0.5 hrs; format: functional, organism-based; parameters: dose 30 mg/kg; in short: as §5
Rattus norvegicus [9] = experiment: Neurotoxicity in Wistar rat at 30 mg/kg, po after 0.25 hrs; format: toxicity, organism-based; parameters: dose 30 mg/kg, route oral; details: in vivo
In short: (§6)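 Oral dosing in rats at 30 mg/kg, neurotoxicity (rotorod) scored at 0.25, 0.5, 1, 2 and 4 h post-administration. Counts are out of four rats per time point.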

Rattus norvegicus [10] = experiment: Neurotoxicity in Wistar rat at 30 mg/kg, po after 2 hrs; format: toxicity, organism-based; parameters: dose 30 mg/kg, route oral; details: in vivo; in short: as §6
Mus musculus [11] = experiment: Anticonvulsant activity against subcutaneous pentylenetetrazole-induced seizures in Swiss albino mouse at 300 mg/kg, ip after 0.5 hrs; format: functional, organism-based; parameters: dose 300 mg/kg; in short: as §2
Rattus norvegicus [12] = experiment: Neurotoxicity in Wistar rat at 30 mg/kg, po after 0.5 hrs; format: toxicity, organism-based; parameters: dose 30 mg/kg, route oral; details: in vivo; in short: as §6
Rattus norvegicus [13] = experiment: Anticonvulsant activity against maximal electroshock-induced seizures in Wistar rat at 30 mg/kg, po after 0.25 hrs; format: functional, organism-based; parameters: dose 30 mg/kg; in short: as §5
Rattus norvegicus [14] = experiment: Anticonvulsant activity against subcutaneous strychnine-induced seizures in ip dosed Wistar rat assessed as minimum effective dose after 4 hrs; format: functional; details: read-out: MED; in short: as §3
Rattus norvegicus [15] = experiment: Increase in GABA level in Wistar rat midbrain assessed per mg of tissue at 100 mg/kg, ip after 2 hrs; format: functional; details: route intraperitoneal
In short: (§7)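 Rats given 100 mg/kg ip and killed by decapitation 2 h later. Midbrain, medulla oblongata and cerebellum are placed separately in ice-cold 80% ethanol and processed for GABA, expressed per 100 mg tissue. Reference drug clobazam is given at 30 mg/kg ip. Values are mean ± SEM of six rats.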

Mus musculus [16] = experiment: Neurotoxicity in Swiss albino mouse at 300 mg/kg, ip after 0.5 hrs; format: toxicity, organism-based; parameters: dose 300 mg/kg, route intraperitoneal; details: in vivo
In short: (§8)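 Acute neurotoxicity by rotorod test in mice given 30, 100 and 300 mg/kg ip, assessed 0.5 and 4.0 h after dosing. Reported as the minimal dose producing the effect in half or more of the animals. Absence of activity is judged at the 300 mg/kg maximum.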

Mus musculus [17] = experiment: Neurotoxicity in Swiss albino mouse at 300 mg/kg, ip after 4 hrs; format: toxicity, organism-based; parameters: dose 300 mg/kg, route intraperitoneal; details: in vivo; in short: as §8
Rattus norvegicus [18] = experiment: Increase in GABA level in Wistar rat cerebellum assessed per mg of tissue at 100 mg/kg, ip after 2 hrs; format: functional; details: route intraperitoneal; in short: as §7
Rattus norvegicus [19] = experiment: Neurotoxicity in Wistar rat at 30 mg/kg, po after 1 hr; format: toxicity, organism-based; parameters: dose 30 mg/kg, route oral; details: in vivo; in short: as §6
Mus musculus [20] = experiment: Anticonvulsant activity against maximal electroshock-induced seizures in ip dosed Swiss albino mouse assessed as minimum effective dose after 4 hrs; format: functional; details: read-out: MED; in short: as §4
Rattus norvegicus [21] = experiment: Increase in GABA level in Wistar rat medulla oblangata assessed per mg of tissue at 100 mg/kg, ip after 2 hrs; format: functional, Medulla oblongata; details: route intraperitoneal; in short: as §7
Rattus norvegicus [22] = experiment: Neurotoxicity in Wistar rat at 30 mg/kg, po after 4 hrs; format: toxicity, organism-based; parameters: dose 30 mg/kg, route oral; details: in vivo; in short: as §6
Rattus norvegicus [23] = experiment: Anticonvulsant activity against maximal electroshock-induced seizures in Wistar rat at 30 mg/kg, po after 2 hrs; format: functional, organism-based; parameters: dose 30 mg/kg; in short: as §5
Mus musculus [24] = experiment: Neurotoxicity in ip dosed Swiss albino mouse assessed as minimum dose required to cause toxicity after 4 hrs; format: organism-based; details: in vivo; in short: as §8
Rattus norvegicus [25] = experiment: Anticonvulsant activity against subcutaneous strychnine-induced seizures in ip dosed Wistar rat assessed as minimum effective dose after 0.5 hrs; format: functional; details: read-out: MED
In short: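 Rats given 30, 100 or 300 mg/kg ip and challenged with subcutaneous strychnine. Protection was read at 0.5 and 4.0 h after dosing. The value is the minimal dose that gave activity in half or more of the animals; no activity at 300 mg/kg was the highest-dose cut-off.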

Mus musculus [26] = experiment: Neurotoxicity in ip dosed Swiss albino mouse assessed as minimum dose required to cause toxicity after 0.5 hrs; format: organism-based; details: in vivo; in short: as §8
Mus musculus [27] = experiment: Anticonvulsant activity against subcutaneous pentylenetetrazole-induced seizures in Swiss albino mouse at 300 mg/kg, ip after 4 hrs; format: functional, organism-based; parameters: dose 300 mg/kg; in short: as §2
Mus musculus [28] = experiment: Anticonvulsant activity against subcutaneous pentylenetetrazole-induced seizures in ip dosed Swiss albino mouse assessed as minimum effective dose after 0.5 hrs; format: functional; details: read-out: MED; in short: as §2

Row | SMILES | minimal effective dose (Mus musculus [4]) [mg/kg] | MED (Rattus norvegicus [5]) | minimal effective dose (Mus musculus [6]) [mg/kg] | Activity (Rattus norvegicus [7]) | Activity (Rattus norvegicus [8]) | Activity (Rattus norvegicus [9]) | Activity (Rattus norvegicus [10]) | MED (Mus musculus [11]) | Activity (Rattus norvegicus [12]) | Activity (Rattus norvegicus [13]) | minimal effective dose (Rattus norvegicus [14]) [mg/kg] | Activity (Rattus norvegicus [15]) [µg] | Activity (Mus musculus [16]) | Activity (Mus musculus [17]) | Activity (Rattus norvegicus [18]) [µg] | Activity (Rattus norvegicus [19]) | minimal effective dose (Mus musculus [20]) [mg/kg] | Activity (Rattus norvegicus [21]) [µg] | Activity (Rattus norvegicus [22]) | Activity (Rattus norvegicus [23]) | other results
1 | CN1C(=O)CC(=O)N(c2ccccc2)c2cc(Cl)ccc21 [CLOBAZAM] |  |  |  |  |  |  |  |  |  |  |  |  |  |  |  |  |  |  |  |  | Activity (Rattus norvegicus [1]): 69.51 µg; Activity (Rattus norvegicus [2]): 35.44 µg; Activity (Rattus norvegicus [3]): 47.53 µg
2 | O=C(N/N=C(/c1ccccc1)c1ccc(O)cc1)Nc1nnc(COc2ccc3ccccc3c2)o1 | 300 | inactive | 100 | inactive | inactive | Non-toxic | Non-toxic | inactive | Non-toxic | inactive | 300 | 62.25 | Non-toxic | Non-toxic | 31.41 | Non-toxic | 300 | 37.74 |  |  | 
3 | C/C(=N/NC(=O)Nc1nnc(COc2ccc3ccccc3c2)o1)c1ccc([N+](=O)[O-])cc1 | 300 | inactive | 100 | inactive |  | Non-toxic |  | inactive | Non-toxic | inactive | 300 | 45.5 | Non-toxic | Non-toxic | 27.56 | Non-toxic | 300 | 40.42 | Non-toxic | inactive | 
4 | O=C(N/N=C\c1ccc(O)cc1)Nc1nnc(COc2ccc3ccccc3c2)o1 |  |  | 100 |  | inactive | Non-toxic | Non-toxic | inactive | Non-toxic | inactive | 300 | 53.77 |  |  | 28.53 | Non-toxic | 300 | 35.48 |  | inactive | Activity (Mus musculus [24]): 100 mg/kg; minimal effective dose (Rattus norvegicus [25]): 100 mg/kg; Activity (Mus musculus [26]): 100 mg/kg; MED (Mus musculus [27]): inactive
5 | O=C(N/N=C(/c1ccccc1)c1ccc([N+](=O)[O-])cc1)Nc1nnc(COc2ccc3ccccc3c2)o1 | 300 | inactive | 100 | inactive | inactive | Non-toxic | Non-toxic |  | Non-toxic | inactive | 300 | 67.72 | Non-toxic | Non-toxic | 29.75 | Non-toxic | 300 | 46.62 | Non-toxic | inactive | minimal effective dose (Mus musculus [28]): 100 mg/kg
